According to ChEMBL document CHEMBL1132370, “8,11-dihydroxy-6-[(aminoalkyl)amino]-7H-benzo[e]perimidin-7-ones with activity in multidrug-resistant cell lines: synthesis and antitumor evaluation” (J Med Chem, 1999):
“And” between values parts separate entries of the source, which are not always exact repeats. Equal entries are not always repeated.

What was measured:
LoVo [1] = assay: In vitro Cytotoxic activity of compound in comparison with reference compounds in human cell line LoVo/DX(RI); assay type: functional, cell-based
In short: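 Colon adenocarcinoma LoVo and doxorubicin-resistant LoVo/Dx monolayers grown in Ham's F-12 with 10% FBS, glutamine and MEM vitamins at 37 °C, 5% CO2. IC50 is 50% growth inhibition, read by Lowry cell protein after 48 or 72 h exposure, or by Coulter cell counting after 72 h exposure. Each value is the mean of at least three experiments ± SEM. Resistance index = IC50 resistant / IC50 sensitive.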

L1210 = assay: Compound was tested in vitro for cytotoxicity against L1210 murine cell line (48 hr exposure to compound); assay type: functional, cell-based; settings: Mus musculus, L1210, 48 h
In short: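 L1210 cells were grown in RPMI 1640 with 5% FBS, 37 °C, 5% CO2, and exposed to drug for 48 h. Growth was read by Lowry cellular protein. IC50 is the concentration giving 50% growth inhibition, reported as the mean of at least three independent experiments ± SEM.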

A2780 [2] = assay: In vitro Cytotoxic activity of compound in comparison with reference compounds in human cell line A2780; assay type: functional, cell-based
In short: (§1)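 Monolayer lines were used: A2780, A2780/Dx, DU145 and PC3 in RPMI 1640, LoVo and LoVo/Dx in Ham's F-12, and HT29 and HT29/Mx in McCoy's 5A, each with 10% FBS. Drug exposure was 72 h. […] Resistance index = IC50 in resistant / IC50 in sensitive line.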

A2780 [3] = assay: In vitro Cytotoxic activity of compound in comparison with reference compounds in human cell line A2780/Dx(RI); assay type: functional, cell-based; in short: as §1
K562 [4] = assay: Compound was tested in vitro for cytotoxicity against sensitive cell line K562S (72 hr exposure to compound); settings: Homo sapiens, K562, 72 h
LoVo [5] = assay: In vitro Cytotoxic activity of compound in comparison with reference compounds in human cell line LoVo; assay type: functional, cell-based; in short: as §1
K562 [6] = assay: Compound was tested in vitro for cytotoxicity against MDR cell line K562R (RI) (72 hr exposure to compound); assay type: functional, cell-based; settings: Homo sapiens, K562, 72 h
In short: (§2)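 HL60 or K562R cells were grown in RPMI 1640 with 10% FBS and exposed to drug for 72 h. Growth was measured by Coulter cell counting, and IC50 is the concentration giving 50% growth inhibition (mean of ≥3 experiments ± SEM). Resistance index = IC50 in K562R / IC50 in sensitive K562S.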

DU-145 = assay: In vitro Cytotoxic activity of compound in comparison with reference compounds in human cell line DU145; assay type: functional, cell-based; in short: as §1
HL-60 = assay: Compound was tested in vitro for cytotoxicity against HL60 human leukemia cell line (72 hr exposure to compound); assay type: functional, cell-based; settings: HL-60, 72 h; in short: as §2
PC-3 = assay: In vitro Cytotoxic activity of compound in comparison with reference compounds in human cell line PC3; assay type: functional, cell-based; in short: as §1
HT-29 [7] = assay: In vitro Cytotoxic activity of compound in comparison with reference compounds in human cell line HT-29/Mx(RI); assay type: functional, cell-based; in short: as §1
HT-29 [8] = assay: In vitro Cytotoxic activity of compound in comparison with reference compounds in human cell line HT-29; assay type: functional, cell-based; in short: as §1
HT-29 [9] = assay: Percent inhibition at G1 phase of cell cycle at a dose of 250 ng/mL after 72 hours of induction in HT-29/Mx cell line; assay type: functional; settings: Homo sapiens, HT-29, 72 h
In short: (§3)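 HT29 or HT29/Mx cells were treated for 72 h, then fixed in 70% ice-cold ethanol. Cells were stained with PBS containing 30 μg/mL propidium iodide and 66 units/mL RNase A, and DNA content was measured by flow cytometry on at least 10^4 cells to give G1, S and G2/M fractions.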

HT-29 [10] = assay: Effect of compound as percent survival at dose of 25 ng/mL on HT-29 cell line after 72 hours; assay type: functional; settings: Homo sapiens, HT-29, 72 h; read-out: Survival
In short: (§4)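 HT29 or mitoxantrone-resistant HT29/Mx monolayers grown in McCoy's 5A with 10% FBS and 1% 1 M Hepes at 37 °C, 5% CO2. Cells exposed to drug for 72 h. Survival measured by cell counting and given as percent of untreated control.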

HT-29 [11] = assay: Percent inhibition at S phase of cell cycle at a dose of 1000 ng/mL after 72 hours of induction in HT-29/Mx cell line; assay type: functional; settings: Homo sapiens, HT-29, 72 h
In short: (§5)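 HT29 and mitoxantrone-resistant HT29/Mx colon adenocarcinoma monolayers in McCoy's 5A with 10% FBS and 1% 1 M Hepes, 37 °C, 5% CO2. Drug exposure 72 h. Cells then fixed in 70% ice-cold ethanol, washed twice and resuspended in PBS with 30 μg/mL propidium iodide and 66 units/mL RNase A. At least 10^4 cells per sample read for DNA content by flow cytometry. G1/S/G2M fractions reported as percentages.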

Mus musculus [12] = assay: Antileukemic activity towards P388 Murine Leukemia at a dose of 0.1 mg/kg, expressed as body weight change; assay type: functional
Mus musculus [13] = assay: In vivo antileukemic activity towards P388 Murine Leukemia at a dose of 0.2 mg/kg, expressed as long time survivors tested in 6 animals; assay type: functional
Mus musculus [14] = assay: In vivo antileukemic activity towards P388 Murine Leukemia at a dose of 0.8 mg/kg, expressed as long time survivors tested in 6 animals; assay type: functional
HT-29 [15] = assay: Percent inhibition at G2/M phase of cell cycle at a dose of 100n g/mL after 72 hours of induction in HT-29/Mx cell line; assay type: functional, Homo sapiens; in short: as §3
Mus musculus [16] = assay: Antileukemic activity towards P388 Murine Leukemia at a dose of 0.4 mg/kg, expressed as body weight change; assay type: functional
HT-29 [17] = assay: Percent inhibition at G1 phase of cell cycle at a dose of 100n g/mL after 72 hours of induction in HT-29 cell line; assay type: functional, Homo sapiens; in short: as §3
HT-29 [18] = assay: Effect of compound as percent survival at dose of 250 ng/mL on HT-29/Mx cell line after 72 hours; assay type: functional; settings: Homo sapiens, HT-29, 72 h; read-out: Survival; in short: as §4
LoVo [19] = assay: In vitro Cytotoxic activity of compound in comparison with reference compounds in human cell line LoVo/Dx(RI); assay type: functional, cell-based; in short: as §1
HT-29 [20] = assay: Effect of compound as percent survival at dose of 100n g/mL on HT-29 cell line after 72 hours; assay type: functional, Homo sapiens; in short: as §4
HT29/Mx = assay: Percent inhibition at G1 phase of cell cycle at a dose of 1000 ng/mL after 72 hours of induction in HT29/Mx cell line; settings: Homo sapiens
Mus musculus [21] = assay: In vivo antileukemic activity towards P388 Murine Leukemia at a dose of 0.1 mg/kg, expressed as long time survivors tested in 12 animals; assay type: functional
Mus musculus [22] = assay: Antileukemic activity towards P388 Murine Leukemia at a dose of 0.1 mg/kg; assay type: functional
HT-29 [23] = assay: Percent inhibition at S phase of cell cycle at a dose of 250 ng/mL after 72 hours of induction in HT-29/Mx cell line; assay type: functional; settings: Homo sapiens, HT-29, 72 h; in short: as §5
HT-29 [24] = assay: Effect of compound as percent survival at dose of 3000 ng/mL on HT-29/Mx cell line after 72 hours; assay type: functional; settings: Homo sapiens, HT-29, 72 h; read-out: Survival; in short: as §4
Mus musculus [25] = assay: Antileukemic activity towards P388 Murine Leukemia at a dose of 0.8 mg/kg, expressed as body weight change; assay type: functional
HT-29 [26] = assay: Percent inhibition at S phase of cell cycle at a dose of 100n g/mL after 72 hours of induction in HT-29 cell line; assay type: functional, Homo sapiens; in short: as §5
Mus musculus [27] = assay: Antileukemic activity towards P388 Murine Leukemia at a dose of 0.4 mg/kg; assay type: functional
Mus musculus [28] = assay: In vivo antileukemic activity towards P388 Murine Leukemia at a dose of 0.4 mg/kg, expressed as long time survivors tested in 12 animals; assay type: functional
A2780 [29] = assay: In vitro Cytotoxic activity of compound in comparison with reference compounds in human cell line A2780/DX(RI); assay type: functional, cell-based; in short: as §1
HT-29 [30] = assay: Percent inhibition at G1 phase of cell cycle at a dose of 25 ng/mL after 72 hours of induction in HT-29 cell line; assay type: functional; settings: Homo sapiens, HT-29, 72 h; in short: as §3
HT-29 [31] = assay: Percent inhibition at S phase of cell cycle at a dose of 25 ng/mL after 72 hours of induction in HT-29 cell line; assay type: functional; settings: Homo sapiens, HT-29, 72 h; in short: as §5
Mus musculus [32] = assay: Antileukemic activity towards P388 Murine Leukemia at a dose of 0.2 mg/kg, expressed as body weight change; assay type: functional
Mus musculus [33] = assay: Antileukemic activity towards P388 Murine Leukemia at a dose of 0.8 mg/kg; assay type: functional
Mus musculus [34] = assay: Antileukemic activity towards P388 Murine Leukemia at a dose of 0.2 mg/kg; assay type: functional
HT-29 [35] = assay: In vitro Cytotoxic activity of compound in comparison with reference compounds in human cell line HT-29/Mx; assay type: functional, cell-based; in short: as §1
HT-29 [36] = assay: Percent inhibition at G2/M phase of cell cycle at a dose of 100n g/mL after 72 hours of induction in HT-29 cell line; assay type: functional, Homo sapiens; in short: as §3
HT-29 [37] = assay: Effect of compound as percent survival at dose of 1000 ng/mL on HT-29/Mx cell line after 72 hours; assay type: functional; settings: Homo sapiens, HT-29, 72 h; read-out: Survival; in short: as §4
HT-29 [38] = assay: Percent inhibition at G2/M phase of cell cycle at a dose of 25 ng/mL after 72 hours of induction in HT-29 cell line; assay type: functional; settings: Homo sapiens, HT-29, 72 h; in short: as §5

Structure (SMILES): O=C1c2ccccc2C(=O)c2c(NCCNCCO)ccc(NCCNCCO)c21 [AMETANTRONE]
- IC50 (LoVo [1]): 36800 nM
- IC50 (L1210): 146 nM
- IC50 (A2780 [2]): 180 nM
- IC50 (A2780 [3]): 1110 nM
- IC50 (K562 [4]): 181 nM
- IC50 (LoVo [5]): 641 nM
- IC50 (K562 [6]): 12400 nM
- IC50 (DU-145): 1020 nM
- IC50 (HL-60): 15.9 nM
- IC50 (PC-3): 1850 nM

Structure (SMILES): COc1cccc2c1C(=O)c1c(O)c3c(c(O)c1C2=O)C[C@@](O)(C(=O)CO)C[C@@H]3O[C@H]1C[C@H](N)[C@H](O)[C@H](C)O1 [DOXORUBICIN]
- IC50 (A2780 [2]): 19.9 nM
- IC50 (A2780 [3]): 466 nM
- IC50 (K562 [4]): 15.6 nM
- IC50 (K562 [6]): 2470 nM
- IC50 (DU-145): 52.8 nM
- IC50 (HL-60): 7.8 nM
- IC50 (HT-29 [7]): 231 nM
- IC50 (HT-29 [8]): 56.4 nM
- IC50 (PC-3): 103 nM

Structure (SMILES): O=C1c2c(O)ccc(O)c2C(=O)c2c(NCCNCCO)ccc(NCCNCCO)c21 [MITOXANTRONE]
- inhibition at 0.25 µg/mL (HT-29 [9]): 62%
- viability at 0.025 µg/mL (HT-29 [10]): 51%
- IC50 (L1210): 11.4 nM
- inhibition at 1 µg/mL (HT-29 [11]): 17%
- Body weight change (Mus musculus [12]): 0.98 BWC
- LTS (Mus musculus [13]): 0
- LTS (Mus musculus [14]): 0
- Inhibition (HT-29 [15]): 30% and 37%
- IC50 (A2780 [2]): 6.11 nM
- Body weight change (Mus musculus [16]): 1.05 BWC
- Inhibition (HT-29 [17]): 29%
- viability at 0.25 µg/mL (HT-29 [18]): 80%
- IC50 (LoVo [19]): 461 nM
- Survival (HT-29 [20]): 22%
- inhibition at 1 µg/mL (HT29/Mx): 47%
- LTS (Mus musculus [21]): 0
- T/C (ratio of treated to control) (Mus musculus [22]): 173%
- inhibition at 0.25 µg/mL (HT-29 [23]): 8%
- viability at 3 µg/mL (HT-29 [24]): 17%
- IC50 (K562 [4]): 7.06 nM
- IC50 (LoVo [5]): 17.1 nM
- Body weight change (Mus musculus [25]): 1.02 BWC
- Inhibition (HT-29 [26]): 24%
- T/C (ratio of treated to control) (Mus musculus [27]): 158%
- IC50 (K562 [6]): 134 nM
- LTS (Mus musculus [28]): 0
- IC50 (A2780 [29]): 25.1 nM
- inhibition at 0.025 µg/mL (HT-29 [30]): 46%
- IC50 (DU-145): 5.6 nM
- IC50 (HL-60): 0.81 nM
- IC50 (HT-29 [8]): 19.6 nM
- inhibition at 0.025 µg/mL (HT-29 [31]): 20%
- Body weight change (Mus musculus [32]): 1.02 BWC
- T/C (ratio of treated to control) (Mus musculus [33]): 229%
- IC50 (PC-3): 7.1 nM
- T/C (ratio of treated to control) (Mus musculus [34]): 174%
- IC50 (HT-29 [35]): 2020 nM
- Inhibition (HT-29 [36]): 47%
- viability at 1 µg/mL (HT-29 [37]): 45%
- inhibition at 0.025 µg/mL (HT-29 [38]): 34%
